Test results reported in ChEMBL document CHEMBL1124096, “Potential anticonvulsants. 11. Synthesis and anticonvulsant activity of spiro[1,3-dioxolane-2,3'-indolin]-2'-ones and structural analogues” (J Med Chem, 1988).

Tests used:
[1] = Protective index (TD50/ED50) for MES test in mice; format: ADME, organism-based; details: mouse, in vivo; read-out: PI
Summary of the method: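 Protective index taken as TD50 (rotorod) divided by MES ED50. Both measured in Phase II at the time of peak effect, 0.25 h, after ip dosing.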

Mus musculus [2] = organism: Mus musculus; experiment: Phase II effective dose against mice for maximal electroshock seizure test (MES) for 0.25 hr of test time; format: functional
Summary of the method: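 Phase II quantification: time of peak effect first determined, then median effective dose in the MES test (corneal 60-cycle AC, 50 mA, 0.2 s) found at that time, 0.25 h. Compound given ip.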

[3] = Phase II effective dose against mice for toxicity test (TOX) for 0.25 hr of test time; format: organism-based; details: mouse, in vivo
Summary of the method: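 Phase II: time of peak neurologic toxicity first determined. Median toxic dose then found by rotorod (1-in. knurled rod, 6 rpm, 1 min) at that time, 0.25 h. Compound given ip.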

Mus musculus [4] = experiment: Ability to protect mice against neurotoxicity (rotarod test) at 300 mg/kg for 0.5 hr in Phase I; no. of animals protected/No. of animals tested 0/4; format: organism-based; set-up: dose 300 mg/kg; details: in vivo
[5] = Ability to protect mice against subcutaneous pentylenetetrazole seizures (sc-Met) threshold test at 100 mg/kg for 0.5 hr in Phase I; no. of animals protected/No. of animals tested= 0/1; format: functional, organism-based; set-up: dose 100 mg/kg
[6] = Ability to protect mice against subcutaneous pentylenetetrazole seizures (sc-Met) threshold test at 300 mg/kg for 0.5 hr in Phase I; no. of animals protected/No. of animals tested= 0/1; format: functional, organism-based; set-up: dose 300 mg/kg
[7] = Ability to protect mice against electrically induced seizures (MES) at 300 mg/kg for 0.5 hr in Phase I; no. of animals protected/No. of animals tested= 0/1; format: functional, organism-based; set-up: dose 300 mg/kg
[8] = Ability to protect mice against electrically induced seizures (MES) at 100 mg/kg for 0.5 hr in Phase I; no. of animals protected/No. of animals tested= 0/3; format: functional, organism-based; set-up: dose 100 mg/kg

Row | Structure (SMILES) | selectivity ratio [1] | ED50 (Mus musculus [2]) | TD50 at 0.25 h [3] | other results
1 | O=C1Nc2cccc(Cl)c2C12OCCO2 | 1.24 | 95.6 mg/kg | 122 mg/kg | 
2 | O=C1Nc2ccccc2C12OCCCO2 | 1.67 | 110 mg/kg |  | 
3 | O=C1Nc2cc(Cl)ccc2C12OCCO2 | 1.68 | 72 mg/kg | 121 mg/kg | 
4 | O=C1Nc2ccccc2C12OCCO2 | 1.87 | 69.8 mg/kg | 130 mg/kg | 
5 | COC1(OC)C(=O)Nc2ccccc21 | 2.47 | 82 mg/kg | 203 mg/kg | 
6 | CN1C(=O)C2(OCCO2)c2ccccc21 | 1.3 | 90.9 mg/kg | 118 mg/kg | 
7 | O=C1Nc2ccccc2C12OCCS2 (stereo unspecified) | 1.65 | 60.4 mg/kg |  | 
8 | O=C1N(CN2CCOCC2)c2ccccc2C12OCCO2 | 1.89 | 90 mg/kg | 170 mg/kg | 
9 | O=C1Nc2ccc(Cl)cc2C12OCCO2 | 2.28 | 28 mg/kg | 63.7 mg/kg | 
10 | O=C1N(Cc2ccccc2)c2ccccc2C12OCCO2 |  |  |  | Ratio (Mus musculus [4]): no. of animals protected/No. of animals tested 0/4; Ratio [5]: no. of animals protected/No. of animals tested 0/4; Ratio [6]: no. of animals protected/No. of animals tested 0/4; Ratio [7]: no. of animals protected/No. of animals tested 0/4; Ratio [8]: no. of animals protected/No. of animals tested 0/4
11 | O=C1N(CN2CCCCC2)c2ccccc2C12OCCO2 | 1.39 |  | 187 mg/kg | 
12 | O=C1Nc2ccccc2C12SCCS2 |  | 174 mg/kg |  | 
13 | O=C1Nc2ccc(Br)cc2C12OCCO2 | 1.87 | 46.1 mg/kg | 86.5 mg/kg | 
